These results are taken from BindingDB's records for doi:10.1021/jm015578d (Sapienza University of Rome, 2002).

By Ki is commonly meant the dissociation constant of the complex between target and ligand, obtained from inhibition or displacement. High values mean lower affinity, low ones higher affinity.

For the assay, the target named is T1, Amine oxidase [flavin-containing] A (Bos taurus, UniProt P21398).
T1 sequence (P21398 whole entry): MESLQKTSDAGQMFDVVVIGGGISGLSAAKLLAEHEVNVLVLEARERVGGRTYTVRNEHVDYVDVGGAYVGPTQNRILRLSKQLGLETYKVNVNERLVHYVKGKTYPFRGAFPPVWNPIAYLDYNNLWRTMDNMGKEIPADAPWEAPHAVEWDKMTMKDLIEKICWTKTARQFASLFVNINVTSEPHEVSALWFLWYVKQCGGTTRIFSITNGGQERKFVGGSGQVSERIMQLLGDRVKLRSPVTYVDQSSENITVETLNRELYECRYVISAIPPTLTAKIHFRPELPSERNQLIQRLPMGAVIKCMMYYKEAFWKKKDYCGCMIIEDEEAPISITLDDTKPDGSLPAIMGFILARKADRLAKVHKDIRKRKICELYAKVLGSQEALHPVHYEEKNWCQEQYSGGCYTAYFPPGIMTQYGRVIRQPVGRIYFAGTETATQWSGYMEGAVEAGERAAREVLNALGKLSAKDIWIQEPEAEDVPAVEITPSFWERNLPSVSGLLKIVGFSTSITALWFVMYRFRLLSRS
In words: Inhibition of bovine brain mitochondrial Monoamine oxidase A (MAO-A) compared to toloxatone. An outline of the steps:
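Bovine brain mitochondria were isolated by the Basford method. To isolate MAO-A, fractions were preincubated 30 min at 38 °C with 1 μM L-deprenyl. Inhibitors in DMSO were preincubated 30 min, then kynuramine substrate was added, with 30 min further incubation. Product was read fluorimetrically and Ki values derived.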

Take `O=C1O[C@@H](CO)CN1n1cccc1`: affinity was put at a Ki of 270 nM.
